Calls of active or inactive are those of the source. The calls are words filed in the database; no cut-off is given here.
Legend:
SK-MEL-2 = experiment: Cytotoxicity against human SK-MEL-2 cells assessed as growth inhibition at 10 uM after 48 hrs by SRB assay; assay type: functional, cell-based
In short: (§1)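 Single-dose screen run by the NCI Developmental Therapeutics Program (NCI-60). Cells were grown in RPMI 1640 with 5% fetal bovine serum and 2 mM L-glutamine. They were plated at 5000–40 000 cells/well, depending on doubling time. Each line was run in two plates and exposed to 10 μM drug for 48 h at 37 °C, 5% CO2, 100% humidity. Read-out was growth percent.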

TK-10 = experiment: Cytotoxicity against human TK10 cells assessed as growth inhibition at 10 uM after 48 hrs by SRB assay; assay type: functional, cell-based
In short: (§2)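 NCI-60 DTP human tumour line screen. Cells grown in RPMI 1640 with 5% fetal bovine serum and 2 mM L-glutamine, plated at 5000–40 000 cells/well according to doubling time. Single dose of 10 μM for 48 h at 37 °C, 5% CO2, 95% air, 100% humidity, two plates per line. Read-out is growth percent.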

Hs-578T = experiment: Cytotoxicity against human Hs578T cells assessed as growth inhibition at 10 uM after 48 hrs by SRB assay; assay type: functional, cell-based
In short: (§3)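 NCI DTP 60-cell-line screen run at the NCI. Cells were grown in RPMI 1640 with 5% FBS and 2 mM L-glutamine. They were seeded at 5000–40 000 cells/well depending on doubling time and grown in two plates per line. Each was exposed to a single 10 μM dose for 48 h at 37 °C, 5% CO2, 95% air, 100% humidity. Read-out was percent growth.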

OVCAR-4 = experiment: Cytotoxicity against human OVCAR4 cells assessed as growth inhibition at 10 uM after 48 hrs by SRB assay; assay type: functional, cell-based; in short: as §1
A549 = experiment: Cytotoxicity against human A549 cells assessed as growth inhibition at 10 uM after 48 hrs by SRB assay; assay type: functional, cell-based; in short: as §3
[1] = Induction of [32P]-labeled 49-mer oligonucleotide duplex DNA 12 with GNC sequence at terminus (unknown origin) interstrand cross-linking at 1 mM after 16 hrs by PAGE
In short: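 32P-labelled 12a (1.0 μM) annealed with 1.5 equiv of 12b in 10 mM potassium phosphate pH 7 / 100 mM NaCl (65 °C for 3 min, then slow cooling). Duplex incubated with compound (final 1 μM–5 mM), with or without H2O2, in NaCl and potassium phosphate pH 8 at room temperature for 16 h. Quenched in formamide; 20% denaturing PAGE.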

SF-268 = experiment: Cytotoxicity against human SF268 cells assessed as growth inhibition at 10 uM after 48 hrs by SRB assay; assay type: functional, cell-based; in short: as §1
OVCAR-3 = experiment: Cytotoxicity against human OVCAR3 cells assessed as growth inhibition at 10 uM after 48 hrs by SRB assay; assay type: functional, cell-based; in short: as §1
HT-29 = experiment: Cytotoxicity against human HT-29 cells assessed as growth inhibition at 10 uM after 48 hrs by SRB assay; assay type: functional, cell-based; in short: as §3
BT-549 = experiment: Cytotoxicity against human BT549 cells assessed as growth inhibition at 10 uM after 48 hrs by SRB assay; assay type: functional, cell-based; in short: as §3
SNB-75 = experiment: Cytotoxicity against human SNB75 cells assessed as growth inhibition at 10 uM after 48 hrs by SRB assay; assay type: functional, cell-based; in short: as §2
COLO 205 = experiment: Cytotoxicity against human COLO205 cells assessed as growth inhibition at 10 uM after 48 hrs by SRB assay; assay type: functional, cell-based; in short: as §3
Malme-3M = experiment: Cytotoxicity against human MALME-3M cells assessed as growth inhibition at 10 uM after 48 hrs by SRB assay; assay type: functional, cell-based; in short: as §3
KM12 = experiment: Cytotoxicity against human KM12 cells assessed as growth inhibition at 10 uM after 48 hrs by SRB assay; assay type: functional, cell-based; in short: as §3
MDA-MB-435 = experiment: Cytotoxicity against human MDA-MB-435 cells assessed as growth inhibition at 10 uM after 48 hrs by SRB assay; assay type: functional, cell-based; in short: as §1
T47D = experiment: Cytotoxicity against human T47D cells assessed as growth inhibition at 10 uM after 48 hrs by SRB assay; assay type: functional, cell-based; in short: as §2
M14 = experiment: Cytotoxicity against human M14 cells assessed as growth inhibition at 10 uM after 48 hrs by SRB assay; assay type: functional, cell-based; in short: as §3
K562 = experiment: Cytotoxicity against human K562 cells assessed as growth inhibition at 10 uM after 48 hrs by SRB assay; assay type: functional, cell-based; in short: as §3
HCT-15 = experiment: Cytotoxicity against human HCT15 cells assessed as growth inhibition at 10 uM after 48 hrs by SRB assay; assay type: functional, cell-based; in short: as §3
HCT-116 = experiment: Cytotoxicity against human HCT116 cells assessed as growth inhibition at 10 uM after 48 hrs by SRB assay; assay type: functional, cell-based; in short: as §3
SR = experiment: Cytotoxicity against human SR cells assessed as growth inhibition at 10 uM after 48 hrs by SRB assay; assay type: functional, cell-based; in short: as §2
SK-OV-3 = experiment: Cytotoxicity against human SKOV3 cells assessed as growth inhibition at 10 uM after 48 hrs by SRB assay; assay type: functional, cell-based; in short: as §1
NCI/ADR-RES = experiment: Cytotoxicity against human NCI-ADR-RES cells assessed as growth inhibition at 10 uM after 48 hrs by SRB assay; assay type: functional, cell-based; in short: as §1
OVCAR-8 = experiment: Cytotoxicity against human OVCAR8 cells assessed as growth inhibition at 10 uM after 48 hrs by SRB assay; assay type: functional, cell-based; in short: as §1
SN12C = experiment: Cytotoxicity against human SN12C cells assessed as growth inhibition at 10 uM after 48 hrs by SRB assay; assay type: functional, cell-based; in short: as §2
UACC-257 = experiment: Cytotoxicity against human UACC257 cells assessed as growth inhibition at 10 uM after 48 hrs by SRB assay; assay type: functional, cell-based; in short: as §2
RPMI-8226 = experiment: Cytotoxicity against human RPMI8226 cells after 48 hrs by SRB assay; assay type: functional; conditions: RPMI-8226, 48 h
In short: (§4)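 GI50 from the NCI Developmental Therapeutics Program in vitro human tumor cell screen. Cell lines were maintained in RPMI 1640 with 5% fetal bovine serum and 2 mM L-glutamine. They were seeded at 5000–40 000 cells/well, depending on each line's doubling time, then exposed to drug for 48 h at 37 °C, 5% CO2.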

[2] = Cytotoxicity against human OVCAR8 cells after 48 hrs by SRB assay; assay type: functional; conditions: OVCAR-8, 48 h; in short: as §4
[3] = Cytotoxicity against human UACC62 cells after 48 hrs by SRB assay; assay type: functional; conditions: UACC-62, 48 h
In short: (§5)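 GI50 from the NCI-60 DTP human tumour line screen. Lines grown in RPMI 1640 with 5% fetal bovine serum and 2 mM L-glutamine, plated at 5000–40 000 cells/well according to doubling time. Incubated 48 h at 37 °C, 5% CO2.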

NCI-H460 = experiment: Cytotoxicity against human NCI-H460 cells after 48 hrs by SRB assay; assay type: functional; conditions: NCI-H460, 48 h; in short: as §4
SK-MEL-5 = experiment: Cytotoxicity against human SK-MEL-5 cells after 48 hrs by SRB assay; assay type: functional; conditions: SK-MEL-5, 48 h; in short: as §4
SNB-19 = experiment: Cytotoxicity against human SNB19 cells after 48 hrs by SRB assay; assay type: functional; conditions: SNB-19, 48 h; in short: as §5

Row | SMILES | growth inhibition (GI) (SK-MEL-2) | growth inhibition (GI) (TK-10) | growth inhibition (GI) (Hs-578T) | growth inhibition (GI) (OVCAR-4) | growth inhibition (GI) (A549) | Activity [1] | growth inhibition (GI) (SF-268) | growth inhibition (GI) (OVCAR-3) | growth inhibition (GI) (HT-29) | growth inhibition (GI) (BT-549) | growth inhibition (GI) (SNB-75) | growth inhibition (GI) (COLO 205) | growth inhibition (GI) (Malme-3M) | growth inhibition (GI) (KM12) | growth inhibition (GI) (MDA-MB-435) | growth inhibition (GI) (T47D) | growth inhibition (GI) (M14) | growth inhibition (GI) (K562) | growth inhibition (GI) (HCT-15) | growth inhibition (GI) (HCT-116) | other results
1 | CC1(C)OB(c2ccc(N(CCBr)CCBr)cc2)OC1(C)C | Active | Active | Active | Active | Active | inactive | Active | Active | Active | Active | Active | Active | Active | Active | Active | Active | Active | Active | Active | Active | growth inhibition (GI) (SR): Active; growth inhibition (GI) (SK-OV-3): Active; growth inhibition (GI) (NCI/ADR-RES): Active; growth inhibition (GI) (OVCAR-8): Active; growth inhibition (GI) (SN12C): Active; growth inhibition (GI) (UACC-257): Active
2 | CC1(C)OB(c2ccc(N(CCBr)CCOS(C)(=O)=O)cc2)OC1(C)C | Active | Active | Active | Active | Active | inactive | Active | Active | Active | Active | Active | Active | Active | Active | Active | Active | Active | Active | Active | Active | growth inhibition (GI) (SR): Active; growth inhibition (GI) (SK-OV-3): Active; growth inhibition (GI) (NCI/ADR-RES): Active; growth inhibition (GI) (OVCAR-8): Active; growth inhibition (GI) (SN12C): Active; growth inhibition (GI) (UACC-257): Active
3 | CC1(C)OB(c2ccc(N(CCCl)CCBr)cc2)OC1(C)C | Active | Active | Active | Active | Active | inactive | Active | Active | Active | Active | Active | Active | Active | Active | Active | Active | Active | Active | Active | Active | GI50 (RPMI-8226): 19.4 µM; GI50 [2]: 11.9 µM; GI50 [3]: 9.38 µM; GI50 (NCI-H460): 0.42 µM; GI50 (SK-MEL-5): 13.7 µM; GI50 (SNB-19): 10.6 µM; growth inhibition (GI) (SR): Active; growth inhibition (GI) (SK-OV-3): Active; growth inhibition (GI) (NCI/ADR-RES): Active; growth inhibition (GI) (OVCAR-8): Active; growth inhibition (GI) (SN12C): Active; growth inhibition (GI) (UACC-257): Active
4 | CC1(C)OB(c2ccc(N(CCCl)CCCl)cc2)OC1(C)C | Active | Active | Active | Active | Active | inactive | Active | Active | Active | Active | Active | Active | Active | Active | Active | Active | Active | Active | Active | Active | GI50 (RPMI-8226): 10.9 µM; GI50 [2]: 7.83 µM; GI50 [3]: 6.12 µM; GI50 (NCI-H460): 0.33 µM; GI50 (SK-MEL-5): 14.5 µM; GI50 (SNB-19): 8.06 µM; growth inhibition (GI) (SR): Active; growth inhibition (GI) (SK-OV-3): Active; growth inhibition (GI) (NCI/ADR-RES): Active; growth inhibition (GI) (OVCAR-8): Active; growth inhibition (GI) (SN12C): Active; growth inhibition (GI) (UACC-257): Active
5 | CC1(C)OB(c2ccc(COC(=O)N(CCCl)CCCl)cc2)OC1(C)C | inactive | inactive | inactive | inactive | inactive | inactive | inactive | inactive | inactive | inactive | inactive | inactive | inactive | inactive | inactive | inactive | inactive | inactive | inactive | inactive | growth inhibition (GI) (SR): inactive; growth inhibition (GI) (SK-OV-3): inactive; growth inhibition (GI) (NCI/ADR-RES): inactive; growth inhibition (GI) (OVCAR-8): inactive; growth inhibition (GI) (SN12C): inactive; growth inhibition (GI) (UACC-257): inactive

— ChEMBL document CHEMBL3286203, “Reactive oxygen species (ROS) inducible DNA cross-linking agents and their effect on cancer cells and normal lymphocytes” (J Med Chem, 2014)
